The record followed here is PubChem BioAssay AID1216 (Sanford-Burnham Center for Chemical Genomics, 2008).

Each structure is given as a SMILES string. Out of some 190,000 compounds screened, about 660 (0.35%) were called active.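 Rule for the calls: active = activation factor of 2 or more at 20 µM; inactive = the rest.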 The full list was thinned out, with actives kept by preference.

Mannose-6-phosphate isomerase (Homo sapiens), sequence (P34949 whole entry, looked up): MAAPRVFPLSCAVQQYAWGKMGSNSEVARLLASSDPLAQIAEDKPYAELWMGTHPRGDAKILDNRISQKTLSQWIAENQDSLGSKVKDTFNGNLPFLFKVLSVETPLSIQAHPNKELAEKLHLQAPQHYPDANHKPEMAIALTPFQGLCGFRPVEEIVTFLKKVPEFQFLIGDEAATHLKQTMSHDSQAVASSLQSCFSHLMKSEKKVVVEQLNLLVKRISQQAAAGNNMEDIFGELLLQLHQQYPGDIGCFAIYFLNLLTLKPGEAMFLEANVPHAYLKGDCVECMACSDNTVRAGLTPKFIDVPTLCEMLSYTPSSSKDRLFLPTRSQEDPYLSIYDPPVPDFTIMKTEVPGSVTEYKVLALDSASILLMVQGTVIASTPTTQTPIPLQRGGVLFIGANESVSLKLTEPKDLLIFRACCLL

In the assay the target is Mannose-6-phosphate isomerase (Homo sapiens) (UniProt P34949). Nature of the assay: MPI activation at elevated mannose 6-phosphate – biochemical, fluorescence intensity, near-saturating mannose 6-phosphate, primary screen (AID 1216). The following applies: coupled PMI enzyme assay, resazurin fluorescence, 20 min; at 20 µM; active compounds read high. Summed up:
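Material: human phosphomannose isomerase with PGI, G6PDH, diaphorase coupling enzymes; amount: PMI at 15 ng/mL final; also added: Mannose-6-phosphate 1.0 mM (near-saturating) plus 0.22 mM NADP+; incubation: enzyme reaction with compound 20 min at room temperature; signal: resorufin fluorescence (Ex 544/Em 590 nm) from resazurin via diaphorase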
As to `O=C(CSC1c2ccccc2-c2ccccc21)N/N=C/c1ccccc1`, the activation factor was 0.9 (inactive).
The value for `O=C1N=c2ccccc2=C/C1=C\c1c(O)[nH]c(=S)[nH]c1=O` was 2.1 (active); that for `Cc1ccc2c(c1)=C/C(=C\c1c(O)[nH]c(=O)[nH]c1=O)C(=O)N=2` was 0.5 (inactive); that for `Cc1cccc(OP(=O)(Oc2cccc(C)c2)OC(c2ccccc2)C(F)(F)F)c1` (stereo not given) was 0.9 (inactive).
With `COc1ccccc1N=Nc1c(O)[nH]c(=S)[nH]c1=O` the figure was 0.9 (inactive).
